This note sets out measurements from ChEMBL document CHEMBL5674890, “Selective inhibition of CBP/p300 HAT by A-485 results in suppression of lipogenesis and hepatic gluconeogenesis” (Cell Death Dis, 2020).

Structures are written as SMILES. Active and inactive are the calls of the source. The rule behind the calls is not given here.

Assay [1] concerns Mus musculus. In words: Inhibition of lipogenesis in C57BL/6 mouse supplemented with high-fat diet assessed as decrease in ChREBP mRNA expression at 20 mg/kg/day, ip administered for 1 week measured by RT-qPCR assay. The settings on record: time 1.0 weeks. In kind it is functional, organism-based. The essentials:
(§1)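 Male C57BL/6 mice were fed high-fat diet for 14 weeks from 5 weeks of age, then injected ip with 20 mg·kg−1·day−1 for 7 days or given vehicle. Epididymal and inguinal WAT were weighed, examined by H&E, and analysed. Transcripts were measured by Trizol/SYBR Green RT-qPCR; proteins by western blot. n = 5–9; mean ± SEM.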
In general terms: In qPCR the cycle at which signal appears reflects the starting amount.

Assay [2] concerns Hepatocyte. Kind of assay: Inhibition of glucogenesis in mouse primary hepatocytes stimulated with 100 uM 8-Br-cAMP assessed as decrease in G6Pc mRNA expression at 3 uM measured after 8 hrs by RT-qPCR assay.
The target of assay [3] is T1, CREB-binding protein/Histone acetyltransferase p300 (Homo sapiens) (UniProt Q09472+Q92793). Kind of assay: Inhibition of CBP/p300 in mouse primary hepatocytes stimulated with 100 uM 8-Br-cAMP assessed as effect on COP1 protein expression at 3 uM measured after 12 hrs by western blot analysis. Format: cell-based. The note with it: Primary hepatocyte. (A western blot detects proteins with antibodies after separation by electrophoresis.)

The test system of assay [4] is HepG2. In words: Inhibition of glucogenesis in human HepG2 cells stimulated with 8-Br-cAMP at 3 uM assessed as effect on change in TORC2/CREB interaction measured by coimmunoprecipitation analysis. Format: functional, cell-based. The essentials: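 HepG2 cells treated with 3 μM compound. CREB association with CBP and TORC2 assessed by coimmunoprecipitation (antibody 2 h, protein A/G beads overnight at 4 °C) and western blot.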

For assay [5], the system named is Mus musculus. In words: Inhibition of hepatic lipogenesis in C57BL/6 mouse supplemented with high fat diet assessed as decrease in triglyceride level at 20 mg/kg/day, ip administered for 1 week. Format: functional, organism-based. The note with it: time 1.0 weeks. The essentials: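 Male C57BL/6 mice received ip A-485 at 20 mg·kg−1·day−1 for 7 days, versus vehicle. NCD mice were 8 weeks old. HFD mice had been on high-fat diet for 14 weeks from 5 weeks of age. Liver triglyceride and total cholesterol content was determined. n = 5–9; mean ± SEM.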

For assay [6], the system named is Adipocyte. Kind of assay: Inhibition of lipogenesis in mouse adipocytes isolated stromal vascular cells assessed as decrease in FAS protein expression measured after 24 hrs by western blot analysis. In kind it is functional, cell-based.
Assay [7] relates to Adipocyte. In words: Inhibition of lipogenesis in mouse adipocytes isolated stromal vascular cells assessed as decrease in ChREBP mRNA expression measured after 24 hrs by RT-qPCR assay. In kind it is functional, cell-based. The essentials: (§2)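 Stromal vascular cells from inguinal WAT of C57BL/6 mice, grown in DMEM/F12 + 10% FBS at 37 °C, 10% CO2. At confluence, induced 48 h with 5 μg/ml insulin, 1 μM dexamethasone, 0.5 mM isobutylmethylxanthine, then 6 days in 5 μg/ml insulin; fully differentiated day 8. Mature adipocytes exposed to inhibitor 24 h. Total RNA by Trizol, SYBR Green RT-qPCR; protein by western blot.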

Assay [8] deals with Mus musculus. In words: Inhibition of lipogenesis in C57BL/6 mouse supplemented with normal chow diet assessed as effect on MCAD mRNA expression at 20 mg/kg/day, ip administered for 1 week measured by RT-qPCR assay. Format: functional, organism-based. The note with it: time 1.0 weeks. The essentials:
(§3)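 Eight-week-old male C57BL/6 mice on normal chow were given 20 mg·kg−1·day−1 ip daily for 7 days or vehicle. Epididymal WAT was collected. Lipogenic, adipogenic and fatty-acid-oxidation transcripts were quantified by Trizol extraction and SYBR Green RT-qPCR. FAS, ACC, PPARγ and C/EBPα protein were assessed by western blot. n = 5–9; mean ± SEM.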

In assay [9] the test system is Mus musculus. Kind of assay: Inhibition of lipogenesis in C57BL/6 mouse supplemented with normal chow diet assessed as decrease in ChREBP mRNA expression at 20 mg/kg/day, ip administered for 1 week measured by RT-qPCR assay. The settings on record: time 1.0 weeks. In kind it is functional, organism-based. The essentials: as §3
In assay [10] the test system is Mus musculus. Kind of assay: Inhibition of lipogenesis in C57BL/6 mouse supplemented with normal chow diet assessed as decrease in SREBP-1c mRNA expression at 20 mg/kg/day, ip administered for 1 week measured by RT-qPCR assay. Format: functional, organism-based. The settings on record: time 1.0 weeks. The essentials: as §3
The test system of assay [11] is Mus musculus. In words: Inhibition of lipogenesis in C57BL/6 mouse supplemented with high-fat diet assessed as decrease in SCD1 mRNA expression at 20 mg/kg/day, ip administered for 1 week measured by RT-qPCR assay. In kind it is functional, organism-based. The settings on record: time 1.0 weeks. A digest of the protocol: as §1
Assay [12] deals with Hepatocyte. In words: Inhibition of glucogenesis in mouse primary hepatocytes stimulated with 100 uM 8-Br-cAMP assessed as decrease in PEPCK mRNA expression at 3 uM measured after 8 hrs by RT-qPCR assay.
Assay [13] is filed under the species Mus musculus. In words: Inhibition of glucogenesis in mouse assessed as decrease in hepatic FOXO1 protein expression measured by western blot analysis. In kind it is functional, organism-based. The essentials: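 Livers from vehicle- or treated mice (ip 20 mg·kg−1·day−1 for 7 days) homogenized in lysis buffer; FOXO1 and C/EBPα analysed by western blot.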

Assay [14] has as its system Mus musculus. In words: Anti-obesity activity in C57BL/6 mouse supplemented with high fat diet assessed as improvement in glucose tolerance at 20 mg/kg/day, ip administered for 1 week measured by intraperitoneal glucose tolerance test. In kind it is functional, organism-based. The note with it: time 1.0 weeks. A digest of the protocol:
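High-fat diet mice (male C57BL/6, 14 weeks on HFD from 5 weeks of age), ip 20 mg·kg−1·day−1 for 7 days. 16 h fast, then glucose 2 g/kg body weight ip; blood glucose tracked during the test.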

Assay [15] deals with Mus musculus. In words: Inhibition of hepatic lipogenesis in C57BL/6 mouse supplemented with normal chow diet assessed as decrease in triglyceride level at 20 mg/kg/day, ip administered for 1 week measured by Oil red O staining method. Format: functional, organism-based. The note with it: time 1.0 weeks.
The test system of assay [16] is Hepatocyte. Kind of assay: Inhibition of glucogenesis in mouse primary hepatocytes stimulated with 100 uM 8-Br-cAMP assessed as effect on pCREB protein expression at 3 uM measured after 1 hr by western blot analysis. In kind it is functional, cell-based. The essentials:
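Primary hepatocytes from C57BL/6 mice, isolated by two-step perfusion, were co-treated with 3 μM A-485 and 100 μM 8-Br-cAMP for 1 h. Phospho-CREB, phospho-AMPK and phospho-TORC2 were detected by western blot of cell lysates. Three independent experiments; mean ± SEM.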

The subject of assay [17] is Mus musculus. Kind of assay: Inhibition of lipogenesis in C57BL/6 mouse supplemented with normal chow diet assessed as effect on UCP1 mRNA expression at 20 mg/kg/day, ip administered for 1 week measured by RT-qPCR assay. Format: functional, organism-based. The settings on record: time 1.0 weeks. A digest of the protocol: as §3
The target in assay [18] is T1, CREB-binding protein/Histone acetyltransferase p300 (Homo sapiens). In words: Inhibition of CBP/p300 in human HepG2 cells stimulated with 100 uM 8-Br-cAMP assessed as induction of FOXO1 deacetylation at 3 uM measured after 6 hrs. In kind it is cell-based. A digest of the protocol: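 HepG2 cells given 3 μM compound and 100 μM 8-Br-cAMP for 6 h. Endogenous FOXO1 immunoprecipitated and its acetylation detected by immunoblot.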

Assay [19] relates to Hepatocyte. In words: Inhibition of glucogenesis in mouse primary hepatocytes stimulated with 100 uM 8-Br-cAMP assessed as decrease in glucose production at 3 uM measured after 24 hrs. Format: functional, cell-based. The essentials: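 Two-step-perfusion primary mouse hepatocytes pretreated 16 h with 100 nM dexamethasone. Then incubated 24 h in glucose-free DMEM with 1 mM pyruvate, 10 mM lactate, 0.25% BSA, 100 μM 8-Br-cAMP and 3 μM test agent. Medium glucose measured colorimetrically. Mean ± SEM, three independent experiments.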

For assay [20], the system named is Adipocyte. In words: Inhibition of lipogenesis in mouse adipocytes isolated stromal vascular cells assessed as decrease in PPARgamma mRNA expression measured after 24 hrs by RT-qPCR assay. In kind it is functional, cell-based. A digest of the protocol: as §2

T1 sequence (Q09472 whole entry, looked up): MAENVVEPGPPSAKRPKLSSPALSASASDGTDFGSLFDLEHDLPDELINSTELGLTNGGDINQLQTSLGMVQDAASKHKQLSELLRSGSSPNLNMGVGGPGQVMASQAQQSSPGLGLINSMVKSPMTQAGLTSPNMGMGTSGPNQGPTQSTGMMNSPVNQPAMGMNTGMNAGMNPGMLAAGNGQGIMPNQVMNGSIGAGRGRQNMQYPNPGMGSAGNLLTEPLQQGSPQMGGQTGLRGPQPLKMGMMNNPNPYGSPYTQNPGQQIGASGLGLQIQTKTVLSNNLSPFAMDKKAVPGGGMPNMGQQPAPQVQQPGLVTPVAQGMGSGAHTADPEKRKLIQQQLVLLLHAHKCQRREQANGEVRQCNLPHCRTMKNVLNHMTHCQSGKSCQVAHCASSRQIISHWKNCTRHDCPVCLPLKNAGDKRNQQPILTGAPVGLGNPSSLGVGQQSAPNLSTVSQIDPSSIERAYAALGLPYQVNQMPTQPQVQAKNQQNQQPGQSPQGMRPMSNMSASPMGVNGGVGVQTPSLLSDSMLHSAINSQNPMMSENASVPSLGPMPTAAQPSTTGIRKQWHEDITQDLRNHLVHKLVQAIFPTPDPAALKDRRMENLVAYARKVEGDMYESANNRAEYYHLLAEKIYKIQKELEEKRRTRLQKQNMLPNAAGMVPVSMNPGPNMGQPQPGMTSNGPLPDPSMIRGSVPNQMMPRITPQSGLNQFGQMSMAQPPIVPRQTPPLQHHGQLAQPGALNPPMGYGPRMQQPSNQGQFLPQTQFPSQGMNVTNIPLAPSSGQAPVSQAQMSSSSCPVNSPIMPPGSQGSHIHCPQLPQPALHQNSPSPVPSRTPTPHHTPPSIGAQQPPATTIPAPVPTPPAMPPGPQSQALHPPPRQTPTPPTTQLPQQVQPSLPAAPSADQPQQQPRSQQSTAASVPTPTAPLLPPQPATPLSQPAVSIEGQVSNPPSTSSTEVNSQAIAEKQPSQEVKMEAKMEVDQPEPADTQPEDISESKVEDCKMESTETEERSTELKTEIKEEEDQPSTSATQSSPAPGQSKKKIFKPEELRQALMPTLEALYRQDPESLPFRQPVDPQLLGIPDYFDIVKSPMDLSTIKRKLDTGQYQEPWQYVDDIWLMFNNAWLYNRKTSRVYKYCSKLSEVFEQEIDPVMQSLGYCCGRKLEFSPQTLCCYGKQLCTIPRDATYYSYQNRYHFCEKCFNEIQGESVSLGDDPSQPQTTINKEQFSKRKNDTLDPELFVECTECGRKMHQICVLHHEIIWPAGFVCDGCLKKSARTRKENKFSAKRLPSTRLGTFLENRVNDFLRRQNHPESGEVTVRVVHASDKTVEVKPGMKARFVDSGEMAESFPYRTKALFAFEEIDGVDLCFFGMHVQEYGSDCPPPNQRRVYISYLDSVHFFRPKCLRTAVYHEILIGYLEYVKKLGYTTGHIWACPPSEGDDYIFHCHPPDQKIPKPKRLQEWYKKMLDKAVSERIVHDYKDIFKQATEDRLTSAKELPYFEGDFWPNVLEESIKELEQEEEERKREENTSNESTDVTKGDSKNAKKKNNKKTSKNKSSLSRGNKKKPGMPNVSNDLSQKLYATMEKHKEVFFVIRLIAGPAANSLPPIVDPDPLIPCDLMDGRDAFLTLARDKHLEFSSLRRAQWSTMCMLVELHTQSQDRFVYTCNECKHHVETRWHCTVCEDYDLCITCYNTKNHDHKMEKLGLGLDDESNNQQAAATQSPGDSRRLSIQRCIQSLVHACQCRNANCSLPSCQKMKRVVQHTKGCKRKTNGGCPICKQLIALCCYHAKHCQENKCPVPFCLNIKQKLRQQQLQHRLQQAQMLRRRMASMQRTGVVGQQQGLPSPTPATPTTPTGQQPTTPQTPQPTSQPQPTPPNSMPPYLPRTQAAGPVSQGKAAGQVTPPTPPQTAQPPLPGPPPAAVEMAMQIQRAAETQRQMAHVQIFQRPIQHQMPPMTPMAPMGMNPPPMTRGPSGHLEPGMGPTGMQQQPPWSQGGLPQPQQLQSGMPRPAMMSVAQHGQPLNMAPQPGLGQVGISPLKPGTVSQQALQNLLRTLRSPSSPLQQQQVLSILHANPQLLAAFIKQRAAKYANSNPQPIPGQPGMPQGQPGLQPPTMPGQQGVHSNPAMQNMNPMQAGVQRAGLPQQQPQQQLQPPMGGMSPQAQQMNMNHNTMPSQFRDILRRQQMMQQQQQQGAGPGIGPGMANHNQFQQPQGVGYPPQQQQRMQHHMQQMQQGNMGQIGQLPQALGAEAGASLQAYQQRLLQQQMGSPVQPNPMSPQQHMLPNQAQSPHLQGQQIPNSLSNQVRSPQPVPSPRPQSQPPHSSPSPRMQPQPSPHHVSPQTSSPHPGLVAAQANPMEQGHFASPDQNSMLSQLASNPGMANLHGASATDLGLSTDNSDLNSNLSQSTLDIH
T1 sequence (Q92793 whole entry, looked up): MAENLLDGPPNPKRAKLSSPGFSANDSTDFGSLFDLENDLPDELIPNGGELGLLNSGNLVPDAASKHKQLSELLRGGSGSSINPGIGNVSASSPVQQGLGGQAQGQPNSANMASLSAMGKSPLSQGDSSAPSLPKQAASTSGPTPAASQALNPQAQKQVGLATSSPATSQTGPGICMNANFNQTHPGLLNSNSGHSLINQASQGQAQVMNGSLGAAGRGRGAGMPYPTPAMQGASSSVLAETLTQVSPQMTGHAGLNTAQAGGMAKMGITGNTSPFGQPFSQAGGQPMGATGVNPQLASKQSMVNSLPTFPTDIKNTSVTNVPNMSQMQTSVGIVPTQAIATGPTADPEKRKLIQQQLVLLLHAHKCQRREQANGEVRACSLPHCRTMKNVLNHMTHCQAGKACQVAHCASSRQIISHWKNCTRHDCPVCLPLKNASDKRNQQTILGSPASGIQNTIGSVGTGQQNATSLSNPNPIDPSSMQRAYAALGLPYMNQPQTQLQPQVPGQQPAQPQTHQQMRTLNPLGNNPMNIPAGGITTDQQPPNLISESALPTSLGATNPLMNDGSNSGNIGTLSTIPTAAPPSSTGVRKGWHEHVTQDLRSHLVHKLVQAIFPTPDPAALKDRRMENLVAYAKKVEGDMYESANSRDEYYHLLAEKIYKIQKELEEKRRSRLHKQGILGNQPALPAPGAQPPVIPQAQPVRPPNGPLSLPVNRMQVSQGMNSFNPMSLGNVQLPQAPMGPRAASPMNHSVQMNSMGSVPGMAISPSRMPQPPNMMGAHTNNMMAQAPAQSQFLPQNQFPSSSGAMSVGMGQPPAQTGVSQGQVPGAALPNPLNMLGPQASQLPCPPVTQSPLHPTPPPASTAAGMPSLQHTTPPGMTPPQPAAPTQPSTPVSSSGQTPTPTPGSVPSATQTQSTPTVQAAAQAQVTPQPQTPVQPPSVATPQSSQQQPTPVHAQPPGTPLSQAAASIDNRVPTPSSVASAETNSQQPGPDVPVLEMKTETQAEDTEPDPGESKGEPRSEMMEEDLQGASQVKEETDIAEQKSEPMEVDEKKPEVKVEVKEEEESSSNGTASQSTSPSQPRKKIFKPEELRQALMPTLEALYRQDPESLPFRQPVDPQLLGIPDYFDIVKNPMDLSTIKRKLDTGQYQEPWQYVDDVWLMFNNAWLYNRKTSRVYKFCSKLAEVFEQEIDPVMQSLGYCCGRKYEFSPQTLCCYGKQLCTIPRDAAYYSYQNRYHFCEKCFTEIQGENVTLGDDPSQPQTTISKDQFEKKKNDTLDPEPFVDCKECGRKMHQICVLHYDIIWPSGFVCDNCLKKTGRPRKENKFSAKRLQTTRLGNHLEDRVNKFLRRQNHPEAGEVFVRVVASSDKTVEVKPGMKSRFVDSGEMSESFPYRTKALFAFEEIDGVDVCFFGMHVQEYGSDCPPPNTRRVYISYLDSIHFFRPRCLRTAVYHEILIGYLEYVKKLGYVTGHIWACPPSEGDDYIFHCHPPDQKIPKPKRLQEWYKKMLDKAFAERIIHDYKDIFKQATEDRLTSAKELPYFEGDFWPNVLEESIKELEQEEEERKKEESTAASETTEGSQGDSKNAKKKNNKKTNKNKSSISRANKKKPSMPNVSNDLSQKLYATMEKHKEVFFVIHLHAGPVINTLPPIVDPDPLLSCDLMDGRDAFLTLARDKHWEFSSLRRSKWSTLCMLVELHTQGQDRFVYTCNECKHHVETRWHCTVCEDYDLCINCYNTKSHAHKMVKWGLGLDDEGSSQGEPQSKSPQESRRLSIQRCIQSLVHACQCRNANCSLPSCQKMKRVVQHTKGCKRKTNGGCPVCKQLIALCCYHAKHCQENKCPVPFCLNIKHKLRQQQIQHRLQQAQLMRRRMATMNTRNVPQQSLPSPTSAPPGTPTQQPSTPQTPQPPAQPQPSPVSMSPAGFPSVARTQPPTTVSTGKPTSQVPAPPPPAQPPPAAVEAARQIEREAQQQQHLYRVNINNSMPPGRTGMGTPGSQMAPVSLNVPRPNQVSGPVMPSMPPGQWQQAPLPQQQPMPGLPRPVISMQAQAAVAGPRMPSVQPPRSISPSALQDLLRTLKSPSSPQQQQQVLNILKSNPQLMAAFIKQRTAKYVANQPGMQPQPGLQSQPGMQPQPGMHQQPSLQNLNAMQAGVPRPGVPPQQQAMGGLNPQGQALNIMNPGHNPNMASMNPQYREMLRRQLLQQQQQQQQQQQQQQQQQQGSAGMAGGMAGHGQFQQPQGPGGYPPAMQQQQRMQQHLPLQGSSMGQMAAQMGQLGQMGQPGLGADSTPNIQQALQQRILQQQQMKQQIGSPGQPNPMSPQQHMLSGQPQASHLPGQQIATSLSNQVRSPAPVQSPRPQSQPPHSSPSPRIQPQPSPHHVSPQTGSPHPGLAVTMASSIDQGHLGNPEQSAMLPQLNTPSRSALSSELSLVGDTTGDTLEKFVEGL

With `CNC(=O)Nc1ccc2c(c1)CCS21OC(=O)N(CC(=O)N(Cc2ccc(F)cc2)[C@@H](C)C(F)(F)F)C1=O` (stereo not given in full), the inhibition result in [1], in assay [2], in assay [5], in assay [6], in assay [7] and in assay [9] was “Active” in each case. Also, the inhibition result in assay [10], in [11], in [12], in [13], in assay [15] and in assay [18] was “Active” throughout. Also, the inhibition result in [19] and in assay [20] was “Active” each time. The inhibition entry in assay [3], in [4], in [8], in [16] and in assay [17] was “inactive” each time. Moreover, in [14], the result was Active.
